From ChEMBL document CHEMBL1136886, “Optimization of benzimidazole series as opioid receptor-like 1 (ORL1) antagonists: SAR study directed toward improvement of selectivity over hERG activity” (Bioorg Med Chem Lett, 2009)

Legend:
Nociceptin receptor [1] = molecular target: T1, Nociceptin receptor (Homo sapiens, UniProt P41146); test: Displacement of [125I]Tyr14-NC/OFQ from human ORL1 receptor
Outline: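 Membrane fractions of CHO cells expressing human ORL1; binding affinity from displacement of radioligand [125I]Tyr14-NC/OFQ.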

[2] = molecular target: Voltage-gated inwardly rectifying potassium channel KCNH2 (Homo sapiens, UniProt Q12809); test: Displacement of [35S]MK499 from human ERG expressed in HEK293 cells
Voltage-gated inwardly rectifying potassium channel KCNH2, sequence (Q12809 whole entry): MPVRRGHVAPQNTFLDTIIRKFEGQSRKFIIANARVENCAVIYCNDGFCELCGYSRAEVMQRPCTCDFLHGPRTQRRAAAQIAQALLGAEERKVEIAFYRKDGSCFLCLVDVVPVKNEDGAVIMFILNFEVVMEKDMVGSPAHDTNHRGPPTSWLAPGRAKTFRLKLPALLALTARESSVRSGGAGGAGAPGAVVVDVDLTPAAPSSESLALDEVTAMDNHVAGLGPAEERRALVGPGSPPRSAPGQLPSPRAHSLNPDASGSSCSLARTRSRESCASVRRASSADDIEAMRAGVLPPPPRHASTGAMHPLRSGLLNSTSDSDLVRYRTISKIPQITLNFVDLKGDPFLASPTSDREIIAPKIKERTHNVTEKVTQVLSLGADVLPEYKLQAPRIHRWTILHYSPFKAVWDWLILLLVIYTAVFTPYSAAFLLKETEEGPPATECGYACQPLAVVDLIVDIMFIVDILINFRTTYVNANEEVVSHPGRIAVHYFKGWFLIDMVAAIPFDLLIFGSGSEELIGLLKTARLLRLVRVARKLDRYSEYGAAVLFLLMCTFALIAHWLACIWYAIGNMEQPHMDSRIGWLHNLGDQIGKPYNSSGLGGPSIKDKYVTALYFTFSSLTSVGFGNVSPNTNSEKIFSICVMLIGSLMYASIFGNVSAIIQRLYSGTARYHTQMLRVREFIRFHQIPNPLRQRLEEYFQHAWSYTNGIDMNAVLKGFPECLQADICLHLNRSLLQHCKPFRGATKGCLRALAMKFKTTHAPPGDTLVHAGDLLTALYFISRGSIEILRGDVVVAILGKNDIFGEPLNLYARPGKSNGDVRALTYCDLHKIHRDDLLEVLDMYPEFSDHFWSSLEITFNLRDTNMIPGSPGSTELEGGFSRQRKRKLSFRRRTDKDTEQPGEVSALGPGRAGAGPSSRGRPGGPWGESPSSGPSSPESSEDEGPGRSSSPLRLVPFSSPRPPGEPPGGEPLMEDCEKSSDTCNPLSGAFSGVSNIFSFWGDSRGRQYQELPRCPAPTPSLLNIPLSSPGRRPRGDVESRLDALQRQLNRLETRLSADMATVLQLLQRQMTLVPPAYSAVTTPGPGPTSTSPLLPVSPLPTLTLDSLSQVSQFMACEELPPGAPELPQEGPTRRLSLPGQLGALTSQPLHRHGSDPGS

Nociceptin receptor [3] = molecular target: T1, Nociceptin receptor; test: Antagonist activity at ORL1 receptor expressed in CHO cells assessed as inhibition of NC/OFQ-stimulated [35S]GTPgammaS binding; assay type: functional, cell-based
Outline: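 Membrane fractions of CHO cells expressing ORL1 used; functional activity measured by [35S]GTPγS binding to G proteins.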

[4] = Lipophilicity, log D at pH 7.4 by shake-flask method; assay type: physicochemical; details: buffer
Mu-type opioid receptor = Mu-type opioid receptor (Homo sapiens, UniProt P35372); test: Displacement of [3H]diprenorphin from human cloned mu opioid receptor expressed in CHO cells; assay type: cell-based
Mu-type opioid receptor, sequence (P35372 whole entry): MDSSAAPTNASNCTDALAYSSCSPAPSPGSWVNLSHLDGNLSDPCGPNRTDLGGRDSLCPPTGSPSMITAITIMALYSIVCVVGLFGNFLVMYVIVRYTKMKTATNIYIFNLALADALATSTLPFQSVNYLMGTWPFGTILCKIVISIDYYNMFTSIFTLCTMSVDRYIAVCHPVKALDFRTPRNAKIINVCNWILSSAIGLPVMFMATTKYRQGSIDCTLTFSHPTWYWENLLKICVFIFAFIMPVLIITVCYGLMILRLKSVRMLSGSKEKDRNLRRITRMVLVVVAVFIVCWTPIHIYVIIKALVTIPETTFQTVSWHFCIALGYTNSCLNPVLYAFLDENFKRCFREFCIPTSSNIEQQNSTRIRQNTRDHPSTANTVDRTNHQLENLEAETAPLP

[5] = molecular target: Kappa-type opioid receptor (Homo sapiens, UniProt P41145); test: Displacement of [3H]U69593 from human cloned kappa opioid receptor expressed in CHO cells; assay type: cell-based
Kappa-type opioid receptor, sequence (P41145 whole entry): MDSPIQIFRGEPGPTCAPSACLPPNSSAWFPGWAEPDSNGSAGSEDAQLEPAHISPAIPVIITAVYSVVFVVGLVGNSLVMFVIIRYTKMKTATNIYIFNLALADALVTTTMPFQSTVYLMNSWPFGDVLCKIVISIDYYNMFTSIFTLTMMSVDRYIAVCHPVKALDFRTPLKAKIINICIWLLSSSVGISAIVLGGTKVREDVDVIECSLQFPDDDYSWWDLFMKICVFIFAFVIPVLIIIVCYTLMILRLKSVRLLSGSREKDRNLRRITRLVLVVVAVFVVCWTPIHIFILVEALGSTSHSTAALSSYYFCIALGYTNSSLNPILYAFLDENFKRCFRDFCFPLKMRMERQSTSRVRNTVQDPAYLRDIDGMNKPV

T1 sequence (P41146 whole entry): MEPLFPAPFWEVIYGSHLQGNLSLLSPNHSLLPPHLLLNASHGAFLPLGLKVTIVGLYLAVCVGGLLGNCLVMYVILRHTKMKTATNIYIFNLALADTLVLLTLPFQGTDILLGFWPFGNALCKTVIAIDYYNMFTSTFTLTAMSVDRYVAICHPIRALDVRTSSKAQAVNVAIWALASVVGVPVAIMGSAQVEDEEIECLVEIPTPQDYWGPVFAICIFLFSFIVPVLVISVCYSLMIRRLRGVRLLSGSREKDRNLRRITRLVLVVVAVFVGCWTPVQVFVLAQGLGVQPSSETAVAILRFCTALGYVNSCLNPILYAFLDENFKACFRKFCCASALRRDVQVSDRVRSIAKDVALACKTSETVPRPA

Row | Structure (SMILES) | IC50 (Nociceptin receptor [1]) [nM] | IC50 (Nociceptin receptor [3]) [nM] | logD [4] | IC50 (Mu-type opioid receptor) [nM] | IC50 [5] [nM] | IC50 [2] [nM]
1 | CCN1CCN(c2cc3[nH]c(SC(C)(C)C)nc3cc2Cl)CC1 | 22 |  |  |  |  | 
2 | CCN1CCN(c2cc3[nH]c(S[C@]4(C)CC[C@@H](c5nnn(C)n5)CC4)nc3cc2Cl)CC1 | 2.2 | 0.9 | 3.1 |  |  | 
3 | C[C@@H]1CN(CCC#N)CCN1c1cc2[nH]c(SC(C)(C)C)nc2cc1Cl | 27 | 6.4 |  |  |  | > 10000
4 | CCN1CCN(c2cc3[nH]c(S[C@]4(C)CC[C@@H](N(C)C(C)=O)CC4)nc3cc2Cl)CC1 | 0.81 | 1.3 | 2.7 | 840 | 160 | 
5 | CCN1CCN(c2cc3[nH]c(S[C@]4(C)CC[C@@H](NS(C)(=O)=O)CC4)nc3cc2Cl)CC1 | 2.1 | 1.8 | 2.5 |  |  | > 10000
6 | CCN1CCN(c2cc3[nH]c(S[C@]4(C)CC[C@@H](c5nnco5)CC4)nc3cc2Cl)CC1 | 1.1 | 0.59 |  |  |  | 
7 | CCN1CCN(c2cc3[nH]c(S[C@]4(C)CC[C@@H](NC(C)=O)CC4)nc3cc2Cl)CC1 | 1.9 | 1.1 | 2.5 |  |  | > 10000
8 | CCN1CCN(c2cc3[nH]c(S[C@]4(C)CC[C@@H](NC(=O)OC)CC4)nc3cc2Cl)CC1 | 2.4 | 0.72 | 3.4 |  |  | 3500
9 | CCN1CCN(c2cc3[nH]c(SC(C)(C)C)nc3cc2Cl)[C@H](C)C1 | 9.2 | 2.9 |  |  |  | 990
10 | CCN1CCN(c2cc3[nH]c(S[C@]4(C)CC[C@@H](S(C)(=O)=O)CC4)nc3cc2Cl)CC1 | 6.9 | 4 |  |  |  | > 10000
11 | C[C@@H]1CN(CCO)CCN1c1cc2[nH]c(SC(C)(C)C)nc2cc1Cl |  |  |  |  |  | 1600
12 | CC(=O)CN1CCN(c2cc3[nH]c(SC(C)(C)C)nc3cc2Cl)C(C)C1 (racemic) |  | 41 |  |  |  | > 10000
13 | CCN1CCN(c2cc3[nH]c(SC4(C)CCC(NC(=O)OC)C4)nc3cc2Cl)CC1 (racemic) |  | 46 |  |  |  | 

Further compounds by falling IC50 (Nociceptin receptor [1]), results first:

Row | IC50 (Nociceptin receptor [1]) [nM] | IC50 (Nociceptin receptor [3]) [nM] | logD [4] | IC50 (Mu-type opioid receptor) [nM] | IC50 [5] [nM] | Structure (SMILES) | IC50 [2] [nM]
14 | 630 |  |  |  |  | C[C@@H]1CN(CC(F)(F)F)CCN1c1cc2[nH]c(SC(C)(C)C)nc2cc1Cl | 
15 | 61 |  |  |  |  | C[C@@H]1CN(CC#N)CCN1c1cc2[nH]c(SC(C)(C)C)nc2cc1Cl | 
16 | 23 |  |  |  |  | C[C@@H]1CN(CC(F)F)CCN1c1cc2[nH]c(SC(C)(C)C)nc2cc1Cl | > 10000
17 | 21 | 8.6 |  |  |  | CCN1CCN(c2cc3[nH]c(SC(C)(C)CCNC(=O)OC)nc3cc2Cl)CC1 | 
18 | 9.5 | 2.1 |  |  |  | CCN1CCN(c2cc3[nH]c(S[C@]4(C)CC[C@H](NC(=O)OC)CC4)nc3cc2Cl)CC1 | 1500
19 | 7.4 | 3.7 | 2.3 |  |  | CCN1CCN(c2cc3[nH]c(S[C@]4(C)CC[C@@H](c5nnnn5C)CC4)nc3cc2Cl)CC1 | 
20 | 4.3 | 1.1 |  |  |  | CCOC(=O)N1CCC(C)(Sc2nc3cc(Cl)c(N4CCN(CC)CC4)cc3[nH]2)CC1 | 
21 | 1.8 | 7.1 |  |  |  | CCN1CCN(c2cc3[nH]c(S[C@]4(C)CC[C@@H](c5nnc(C)o5)CC4)nc3cc2Cl)CC1 | 
22 | 1.7 | 0.91 | 3.8 |  |  | CCN1CCN(c2cc3[nH]c(S[C@]4(C)CC[C@@H](c5nc(C)no5)CC4)nc3cc2Cl)CC1 | 
23 | 1.4 | 0.55 | 2.9 |  |  | CCN1CCN(c2cc3[nH]c(S[C@]4(C)CC[C@@H](N5CCCC5=O)CC4)nc3cc2Cl)CC1 | > 10000
24 | 1 | 1.1 |  |  |  | CCN1CCN(c2cc3[nH]c(S[C@]4(C)CC[C@@H](C(=O)NC)CC4)nc3cc2Cl)CC1 | > 10000
